pPAFAH FP inh: inhibitors of human plasma PAF acetylhydrolase (pPAFAH); Q13093; AID 463082; inhibition, % at 3.39 µM; recombinant pPAFAH, FP-rhodamine probe fluorescence polarization; 330,000 compounds, 1.5% hits;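 active = inhibition above the mean inhibition across the screen plus 3 SD, cut at about 25% in these data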;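 also: inhibitors block binding of the rhodamine activity-based probe so polarization drops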
ASAP1 GAP inh: blocks human ASAP1-stimulated Arf1 GTP hydrolysis; 360,000 compounds, 0.19% hits; AID 624377; GDP FP detection; inhibition, % at 16.5 µM; in the data active = inhibition above about 25%
Target sequence (Q9ULH1 325-724 limits assumed): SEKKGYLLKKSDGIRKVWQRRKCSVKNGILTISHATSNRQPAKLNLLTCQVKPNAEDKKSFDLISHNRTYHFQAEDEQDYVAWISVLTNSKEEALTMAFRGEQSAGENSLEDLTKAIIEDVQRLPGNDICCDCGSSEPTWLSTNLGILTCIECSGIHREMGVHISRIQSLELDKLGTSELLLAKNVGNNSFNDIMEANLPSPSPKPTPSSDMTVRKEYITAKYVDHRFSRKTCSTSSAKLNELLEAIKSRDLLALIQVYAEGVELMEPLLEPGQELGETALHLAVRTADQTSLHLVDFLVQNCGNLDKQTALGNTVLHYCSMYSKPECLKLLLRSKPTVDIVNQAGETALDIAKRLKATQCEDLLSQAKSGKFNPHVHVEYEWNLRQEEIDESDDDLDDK
ARFGAP1 inh: inhibitors of rat ARFGAP1; Q62848; inhibition, % at 16.5 µM; 360,000 compounds, 0.26% hits; AID 651572; Arfgap1-stimulated ARF1 GTP hydrolysis, GDP FP detection;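 active = inhibition above a per-plate limit, mean inhibition of low control wells plus 3 SD, cut at about 25% in these data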
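Assay system: purified rat His6-Arfgap1 residues 1-136 (GAP domain); Reagent: human Δ17 ARF1 bound to GTP; Dosing: 16.5 µM single point, 1.26% DMSO; Times: GTP hydrolysis reaction 2 h at 25 °C; Signal: FP, GDP Alexa 633 tracer displaced from anti-GDP antibody, 620/688 nm; Measure: % inhibition from polarization.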
PAFAH1B2 inh: blocks human PAF acetylhydrolase 1b catalytic subunit 2. recombinant PAFAH1B2, FP-rhodamine activity probe, fluorescence polarization. inhibition, % at 3.39 µM. 340,000 compounds, 1.2% hits. AID 492953;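 active = inhibition above the mean of all tested compounds plus 3 SD, cut at about 24% in these data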
PAFAH2 inh: PAFAH2 (human) inhibition. Q99487. inhibition, % at 3.39 µM. 340,000 compounds, 0.99% hits. recombinant PAFAH2, FP-rhodamine activity probe, fluorescence polarization;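 active = inhibition above the mean over all tested compounds plus 3 SD, cut at about 30% in these data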;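 also: inhibitors block probe labeling of enzyme so polarization drops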
PAFAH1B3 FP inh: inhibitors of human PAFAH1B3; Q15102; recombinant PAFAH1B3, FP-rhodamine probe, fluorescence polarization; inhibition, % at 3.39 µM; 340,000 compounds, 0.28% hits;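 active = inhibition above the screen-wide average of all tested compounds plus 3 SD, cut at about 25% in these data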
Target sequence (Q15102 whole entry, looked up): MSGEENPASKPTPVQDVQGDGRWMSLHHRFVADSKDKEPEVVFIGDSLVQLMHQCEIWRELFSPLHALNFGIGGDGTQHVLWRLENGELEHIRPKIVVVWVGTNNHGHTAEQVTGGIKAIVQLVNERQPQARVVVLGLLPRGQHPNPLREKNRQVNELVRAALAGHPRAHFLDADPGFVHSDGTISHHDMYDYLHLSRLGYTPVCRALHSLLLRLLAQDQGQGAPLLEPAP
pPAFAH confirm: pPAFAH (human) inhibition, confirmed | 2,300 compounds, 72% hits | shares compounds with pPAFAH FP inh | inhibition, % at 3.39 µM | recombinant pPAFAH, FP-Rh probe fluorescence polarization;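 active = mean inhibition of the triplicate above the hit cutoff set for the earlier primary screen, cut at about 25% in these data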
A number is an active result; - = inactive; . = not tested or not shown; ! = not active in a repeat. Compounds with a hit are over-represented: about 2.7% of the library has one in this group of screens.

SMILES	pPAFAH FP inh	ASAP1 GAP inh	ARFGAP1 inh	PAFAH1B2 inh	PAFAH2 inh	PAFAH1B3 FP inh	pPAFAH confirm
COC(=O)Cc1nnn2c1[C@H](C)[C@H](c1ccccc1Br)OC[C@H](C)C2	.	-	-	.	.	.	.
CCN=c1scc(C)n1/N=C/c1ccc(O)c(O)c1O	46.0	-	-	-	-	-	-
CCOC(=O)Cc1cc(=O)n2[nH]c(-c3ccc(Cl)cc3)cc2n1	35	-	-	-	-	-	-
COCCN=c1scc(-c2cccs2)n1/N=C/c1ccc(O)c(O)c1O	44.2	-	-	-	-	-	74.8
O=c1nc(/C=C/c2cccn2-c2ccc([N+](=O)[O-])cc2)cc(C(F)(F)F)[nH]1	35.9	-	-	-	-	-	-
COc1cccc(CNC(=O)[C@H]2CCCN2C(=O)[C@H]2CCCN2C(=O)c2cccc(Cl)c2)c1	.	-	-	.	.	.	.
COc1ccccc1-n1c(SCC(=O)Nc2cccc3ccccc23)nc(O)cc1=O	38	-	-	-	-	-	-
CC(=O)Nc1ccc(S(=O)(=O)NCCC(=O)NCc2ccco2)cc1	.	-	-	.	.	.	.
O=C(/C=C/c1ccco1)OCC(=O)c1ccc(OC(F)F)cc1	54.9	-	-	-	-	-	-
Cc1csc(NC(=O)CSc2nnc(-c3cc(C)on3)o2)n1	-	-	-	-	-	-	.
CCCCNc1ccc2c(c1)OC[C@H](CC(C)C)NS2(=O)=O	.	-	-	.	.	.	.
C[C@H]1CN([C@@H](C)CO)C(=O)Cc2cc(NS(=O)(=O)c3ccc(Cl)cc3)ccc2O[C@@H]1CN(C)C(=O)Nc1cccc2ccccc12	48.6	-	-	-	-	-	54.5
NC1=NC(=O)/C(=C/c2cc(Br)c(O)c(Br)c2)S1	48	-	-	-	-	34	42
COc1cccc2c1NC(C(=O)O)C1CC=CC21 (stereo not drawn)	57.0	.	.	29.9	48.2	-	-
CC(=O)Nc1ccc(C=NNc2ccc(S(=O)(=O)Nc3ccccc3C(=O)O)cc2[N+](=O)[O-])cc1	64.0	-	-	25.7	-	26.7	66.5
CN(CCO)c1ccc(C=NNc2ccc([N+](=O)[O-])cc2S(=O)(=O)Nc2ccccc2C(=O)O)cc1	48.8	-	-	.	.	.	55.2
COCCN=C1Sc2nc3ccc(C)cc3cc2CN1Cc1cccs1	40.5	-	-	-	-	-	60.5
NS(=O)(=O)c1ccc(N=Nc2c(O)c(C(=O)O)cc3ccccc23)cc1	40.9	-	-	-	-	-	26.2
CC(=O)O[C@@H]1C=C[C@@H](C#Cc2ccc(C(C)(C)C)cc2)O[C@@H]1COC(=O)Nc1ccccc1	.	-	-	.	.	.	.
O=C(NC(=S)NCCc1ccccn1)c1ccco1	-	-	-	-	-	-	.
O=C(Nc1ccc2c(c1)OCCO2)C1c2ccccc2OCC(=O)N1Cc1ccccc1 (stereo not drawn)	.	-	-	.	.	.	.
O=c1cc(-c2ccc(C3CCCCC3)cc2)[nH][nH]1	35	-	-	-	-	-	-
O=[N+]([O-])c1ccc(Cl)c2c1C1C=CCC1C(c1ccccn1)N2 (stereo not drawn)	37	-	-	-	-	-	-
CC(C)C[C@H]1CN(CCCC[C@H]2CNC(=O)C(=O)N2CCc2ccccc2)C(=O)C(=O)N1CCC1CCCCC1	.	-	-	.	.	.	.
C[C@@H]1COc2cc(N3CCOCC3)ccc2S(=O)(=O)N1	.	-	-	.	.	.	.
SMILES	pPAFAH FP inh	ASAP1 GAP inh	ARFGAP1 inh	PAFAH1B2 inh	PAFAH2 inh	PAFAH1B3 FP inh	pPAFAH confirm
Cc1ccccc1S(=O)(=O)N1CCCc2nc(-c3ccccc3)ccc21	.	-	-	.	.	.	.
O=C(NCC(=O)N1CCN(c2ccccc2O)CC1)C1CCCCC1	37	-	-	-	-	-	-
COc1cc(NC(c2ccccc2)c2ccccc2)cc(OC)c1OC	44	-	-	-	-	-	43
COc1ccc(N2C3=C(CC4=C2CCCC4=O)C(=O)CCC3)cc1	44	-	-	-	-	-	-
Cc1ccc(NS(=O)(=O)c2ccc(NC(=O)CN(c3cc([N+](=O)[O-])ccc3C)S(C)(=O)=O)cc2)c(C)c1	42	-	-	-	-	-	51
COc1ccccc1OCCC(=O)OCC(=O)Nc1cc(S(=O)(=O)N(C)C)ccc1Cl	-	-	-	-	-	-	.
C/C(CC(=O)N1CCCC1)=N\NC(=O)c1cc2ccccc2cc1O	47.5	-	-	-	-	-	-
O=C(COC(=O)CCOc1ccccc1)Nc1ncc(Cl)cc1Cl	-	-	-	-	-	-	.
CCC(C)Sc1cc(-c2nc3ccc(C)cn3c2NCc2ccccc2)ccc1OC (stereo not drawn)	-	-	-	-	-	-	.
COc1ccc(NS(=O)(=O)c2cc(NC(=O)Cc3cccs3)ccc2C)cc1	-	-	-	-	-	-	.
COc1ccc(NC(=O)CN2CCN(S(=O)(=O)c3ccc(Br)cc3)CC2)c(OC)c1	-	-	-	-	-	-	.
N[C@@H](Cc1cc(I)c(Oc2cc(I)c(O)c(I)c2)c(I)c1)C(=O)O	44	.	.	.	.	.	39
COC(=O)C1=C(C)N(Cc2ccccc2C(F)(F)F)C(=NCc2ccccc2C(F)(F)F)NC1c1ccc(Cl)cc1 (stereo not drawn)	.	-	-	.	.	.	.
Clc1ccc(CNc2ccc(CNc3ncn[nH]3)cc2)c(Cl)c1	37	-	-	-	-	-	-
N#Cc1ccc(N[C@@H]2CCN3C(=O)c4ccccc4[C@@H]3C[C@H]2O)cc1	-	-	-	-	-	-	.
CCN=C1NC(c2ccc(C(F)(F)F)cc2)C(C(=O)OC)=C(C)N1Cc1cccc(C(F)(F)F)c1 (stereo not drawn)	.	-	-	.	.	.	.
CC1=Nc2nc(N3CCCCC3)c(C#N)c3c4c(nc(c23)N1)N(c1ccc(C(C)C)cc1)C(=O)C4	63	-	-	-	-	-	29
CCN(CC)S(=O)(=O)c1ccc(Cl)c(NC(=O)COC(=O)/C=C/c2ccc(O)c(OC)c2)c1	37	-	-	-	75	-	-
Cc1cc(C(=O)N/N=C2\CC(=O)CC(C)(C)C2)c(C)n1-c1ccccc1	37	-	-	-	-	-	34
COc1ccc(C(=O)CC(=O)C(=O)Nc2cc(C)ccc2C)cc1	-	-	-	-	-	-	.
N#C/C(=N\Nc1cccc(C(F)(F)F)c1)C(=O)c1csc(-c2cccnc2)n1	44.8	-	-	-	-	-	63.2
COc1cc(-c2ccc3cc(OC)c(OC)c(OC)c3c2)cc(OC)c1OC	.	-	-	.	.	.	.
Cc1cc2c(=Cc3ccc(N(C)C)cc3)c3ccccc3n2[n+]1C	.	-	-	-	-	-	.
CCCOc1ccc(C(=O)O/N=C(\CC)c2ccc(C)cc2)cc1	-	-	-	-	-	-	.
Cc1ccccc1Br	.	-	-	.	.	.	.
N[C@@H](Cc1cc(I)c(Oc2ccc(O)c(I)c2)c(I)c1)C(=O)O	69!	-	-	-	-	-	71

Compound activity as filed in PubChem.
